This is an account of results in ChEMBL document CHEMBL3046592, “Organophosphorus derivatives containing piperazine dithiosemicarbazones as chemotherapeutants against fungal pathogens of sugarcane” (2005).

Values after ≈ are worked out from the molar mass of the structure shown.

What all share (type): functional
Holding throughout (conditions): 168 h

Test [1] has as its system Curvularia pallescens. In words: Fungicidal activity against Cochliobolus pallescens assessed as mycelial inhibition at 28 +/- 2 degC measured after 7 days by food poison technique.
Test [2] relates to Fusarium oxysporum. Kind of test: Fungicidal activity against Fusarium oxysporum assessed as mycelial inhibition at 28 +/- 2 degC measured after 7 days by food poison technique.
Test [3] relates to Colletotrichum falcatum. In words: Fungicidal activity against Glomerella tucumanensis assessed as mycelial inhibition at 28 +/- 2 degC measured after 7 days by food poison technique.
For test [4], the system named is Curvularia pallescens. In words: Fungicidal activity against Cochliobolus pallescens assessed as mycelial inhibition at 1000 ppm at 28 +/- 2 degC measured after 7 days by food poison technique. Put shortly: (§1)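 Poisoned-food test on oatmeal agar. The compound was dissolved in 0.5 cm3 of solvent and mixed into the medium to give the stated ppm. Controls received the same amount of solvent only. A 5 mm mycelial disk, cut from the periphery of a 2-week-old culture, was placed at the plate centre. Plates were incubated 7 days at 28 ± 2 °C, in triplicate. Percent inhibition = (dc − dt)/dc × 100, using mean colony diameters of control (dc) and treatment (dt).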

For test [5], the system named is Curvularia pallescens. Kind of test: Fungicidal activity against Cochliobolus pallescens assessed as mycelial inhibition at 10 ppm at 28 +/- 2 degC measured after 7 days by food poison technique. In a few lines:
as §1

Test [6] deals with Curvularia pallescens. In words: Fungicidal activity against Cochliobolus pallescens assessed as mycelial inhibition at 100 ppm at 28 +/- 2 degC measured after 7 days by food poison technique. In a few lines: as §1
Test [7] concerns Fusarium oxysporum. In words: Fungicidal activity against Fusarium oxysporum assessed as mycelial inhibition at 1000 ppm at 28 +/- 2 degC measured after 7 days by food poison technique. Put shortly: as §1
Test [8] deals with Fusarium oxysporum. Kind of test: Fungicidal activity against Fusarium oxysporum assessed as mycelial inhibition at 100 ppm at 28 +/- 2 degC measured after 7 days by food poison technique. In a few lines: as §1
Test [9] relates to Colletotrichum falcatum. In words: Fungicidal activity against Glomerella tucumanensis assessed as mycelial inhibition at 1000 ppm at 28 +/- 2 degC measured after 7 days by food poison technique. Put shortly:
as §1

Test [10] has as its system Fusarium oxysporum. In words: Fungicidal activity against Fusarium oxysporum assessed as mycelial inhibition at 10 ppm at 28 +/- 2 degC measured after 7 days by food poison technique. Put shortly:
as §1

The subject of test [11] is Colletotrichum falcatum. In words: Fungicidal activity against Glomerella tucumanensis assessed as mycelial inhibition at 100 ppm at 28 +/- 2 degC measured after 7 days by food poison technique. Put shortly:
as §1

Test [12] has as its system Colletotrichum falcatum. In words: Fungicidal activity against Glomerella tucumanensis assessed as mycelial inhibition at 10 ppm at 28 +/- 2 degC measured after 7 days by food poison technique. In a few lines: as §1

Turning to `CCOP(=O)(OCC)S/C(=N/N=C/c1ccc(Cl)cc1)N1CCN(/C(=N\N=C\c2ccc(Cl)cc2)SP(=O)(OCC)OCC)CC1`, the minimal inhibitory concentration (MIC) in test [1], in [2] and in [3] was 1000 µg/mL (≈ 1.33 mM) each time. Also, the inhibition at 1000 ppm in test [4], in [7] and in [9] was 100% each time. For the same compound, the values for the inhibition at 10 ppm in [5], in test [10] and in [12] were 66.6%, 37.8% and 42.5%, respectively. In addition, the results for the inhibition at 100 ppm in test [6], in test [8] and in test [11] were 88.2%, 76.2% and 72.8%, respectively.
`S=C(N/N=C/c1ccccc1Cl)N1CCN(C(=S)N/N=C/c2ccccc2Cl)CC1`: the inhibition at 1000 ppm in test [4] is 66.2%; in test [7], 69.2%; in test [9], 60.3%. For the same compound, the inhibition at 10 ppm in test [5] amounted to 27.4%; in test [10], 25.5%; in test [12], 21.2%. Moreover, the figures for the inhibition at 100 ppm in test [6], in test [8] and in test [11] were 47.3%, 42% and 30.8%, respectively.
Regarding `S=C(N/N=C/c1ccccc1)N1CCN(C(=S)N/N=C/c2ccccc2)CC1`, the inhibition at 1000 ppm in test [4] worked out at 57.4%; in test [7], 48.8%; in test [9], 53.6%. The inhibition at 10 ppm in [5] turned out to be 20.6%; in test [10], 14.3%; in test [12], 14.1%. Moreover, the results for the inhibition at 100 ppm in test [6], in [8] and in test [11] were 32.1%, 25.6% and 28.9%, respectively.
Regarding `O=[N+]([O-])c1ccc(/C=N/NC(=S)N2CCN(C(=S)N/N=C/c3ccc([N+](=O)[O-])cc3)CC2)cc1`, the inhibition at 1000 ppm was 59.6% in test [4], 44.8% in [7] and 46.6% in test [9]. Moreover, the figures for the inhibition at 10 ppm in test [5], in test [10] and in test [12] were 22.7%, 16.2% and 11.6%, respectively. Also, the inhibition at 100 ppm stood at 31.1% in test [6], 23.9% in test [8] and 24.3% in test [11].
Consider `S=C(N/N=C/c1ccc(Cl)cc1)N1CCN(C(=S)N/N=C/c2ccc(Cl)cc2)CC1`, for which the inhibition at 1000 ppm in [4] came to 68.4%; in [7], 64.8%; in test [9], 68.2%. Further, the inhibition at 10 ppm in [5] was found to be 38.5%; in [10] it was 28.7%; in test [12], 24.8%. Also, the figures for the inhibition at 100 ppm in test [6], in test [8] and in [11] were 49.2%, 41.6% and 35.4%, respectively.
`CCOP(=O)(OCC)S/C(=N/N=C/c1ccc(OC)cc1)N1CCN(/C(=N\N=C\c2ccc(OC)cc2)SP(=O)(OCC)OCC)CC1`: the minimum inhibitory concentration (MIC) in [1], in [2] and in test [3] was 1000 µg/mL (≈ 1.35 mM) throughout. In addition, the inhibition at 1000 ppm in test [4], in test [7] and in test [9] was 100% each time. The inhibition at 10 ppm is 42.2% in test [5], 53.2% in [10] and 36.4% in test [12]. Besides, the inhibition at 100 ppm in test [6] was determined as 80.5%; in test [8] it was 70.6%; in [11], 58.6%.
As to `COC(=O)NC(=S)Nc1ccccc1NC(=S)NC(=O)OC` [THIOPHANATE METHYL], the MIC in test [1], in test [2] and in test [3] was 4000 µg/mL (≈ 11.7 mM) throughout.
As for `CCOP(=O)(OCC)S/C(=N/N=C/c1ccccc1Cl)N1CCN(/C(=N\N=C\c2ccccc2Cl)SP(=O)(OCC)OCC)CC1`, the inhibition at 1000 ppm came out at 88.2% in test [4], 100% in test [7] and 85.6% in [9]. The results for the inhibition at 10 ppm in [5], in test [10] and in test [12] were 47.7%, 56.8% and 55.2%, respectively. Besides, the inhibition at 100 ppm came out at 86.8% in test [6], 82.4% in test [8] and 70.6% in [11].
`CCOP(=O)(OCC)S/C(=N\N=C\c1ccc([N+](=O)[O-])cc1)N1CCN(/C(=N\N=C\c2ccc([N+](=O)[O-])cc2)SP(=O)(OCC)OCC)CC1`: the inhibition at 1000 ppm in [4] was 89.2%; in test [7], 62.6%; in test [9] it was 65.2%. For the same compound, the inhibition at 10 ppm in test [5] was found to be 35.6%; in test [10], 27.5%; in [12], 25.8%. The figures for the inhibition at 100 ppm in [6], in test [8] and in test [11] were 58.2%, 40.2% and 40.8%, respectively.
As to `CCOP(=O)(OCC)S/C(=N/N=C/c1ccccc1)N1CCN(/C(=N\N=C\c2ccccc2)SP(=O)(OCC)OCC)CC1`, the inhibition at 1000 ppm was determined as 75% in test [4], 66.5% in test [7] and 73.4% in test [9]. The inhibition at 10 ppm in test [5] came out at 32.8%; in test [10] it was 24.8%; in test [12], 25.8%. The inhibition at 100 ppm is 49.5% in test [6], 35.6% in test [8] and 40.2% in test [11].
Turning to `COc1ccc(/C=N/NC(=S)N2CCN(C(=S)N/N=C/c3ccc(OC)cc3)CC2)cc1`, the inhibition at 1000 ppm amounted to 67.2% in [4], 66.8% in [7] and 65.9% in test [9]. For the same compound, the inhibition at 10 ppm in [5] turned out to be 28.6%; in test [10] it was 35.3%; in [12], 22.1%. The inhibition at 100 ppm in test [6] amounted to 45.8%; in [8], 40.2%; in test [11], 37.6%.
Take `COC(=O)Nc1nc2ccccc2[nH]1` [CARBENDAZIM]: the figures for the minimum inhibitory concentration (MIC) in test [1], in [2] and in test [3] were 4000 µg/mL (≈ 20.9 mM), 3000 µg/mL (≈ 15.7 mM) and 4000 µg/mL (≈ 20.9 mM), respectively.
